# TRPC4 block – inhibitors of mouse TRPC4 channel, primary screen, Fluo4 calcium, HEK293 TRPC4beta/mu-opioid cells. Short transient receptor potential channel 4 (Mus musculus), Q9QUQ5. B-score at 10 µM. 300,000 tested, 0.39% active. DAMGO-evoked Fluo4 calcium flux; hits give low values;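 active = B-score over 3 SD under the library average, no early fluorescence shift, positive overall ratio signal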
#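 Material: HEK293 cells with stable TRPC4beta plus mu-opioid receptor expression / Probe or stimulus: DAMGO in two steps, submaximal then maximal / Compound: single concentration per test compound / Technique: kinetic Fluo4 fluorescence imaging of calcium influx / Read-out: per-well B score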
# TRPC6 act – mouse TRPC6 channel activators, primary screen, cell-based, HEK293, membrane potential dye; AID 2550, 2010; Short transient receptor potential channel 6 (Mus musculus), Q61143; 310,000 tested, 0.13% active; HEK293-TRPC6 membrane potential dye fluorescence; hits give high values; B-score at 10 µM;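 active = B-score of the integrated fluorescence ratio above library mean plus 3 SD, and starting fluorescence ratio within library mean plus 5 SD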;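 also: higher score means more depolarization so channel activation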
# Target sequence (Q61143 whole entry, looked up): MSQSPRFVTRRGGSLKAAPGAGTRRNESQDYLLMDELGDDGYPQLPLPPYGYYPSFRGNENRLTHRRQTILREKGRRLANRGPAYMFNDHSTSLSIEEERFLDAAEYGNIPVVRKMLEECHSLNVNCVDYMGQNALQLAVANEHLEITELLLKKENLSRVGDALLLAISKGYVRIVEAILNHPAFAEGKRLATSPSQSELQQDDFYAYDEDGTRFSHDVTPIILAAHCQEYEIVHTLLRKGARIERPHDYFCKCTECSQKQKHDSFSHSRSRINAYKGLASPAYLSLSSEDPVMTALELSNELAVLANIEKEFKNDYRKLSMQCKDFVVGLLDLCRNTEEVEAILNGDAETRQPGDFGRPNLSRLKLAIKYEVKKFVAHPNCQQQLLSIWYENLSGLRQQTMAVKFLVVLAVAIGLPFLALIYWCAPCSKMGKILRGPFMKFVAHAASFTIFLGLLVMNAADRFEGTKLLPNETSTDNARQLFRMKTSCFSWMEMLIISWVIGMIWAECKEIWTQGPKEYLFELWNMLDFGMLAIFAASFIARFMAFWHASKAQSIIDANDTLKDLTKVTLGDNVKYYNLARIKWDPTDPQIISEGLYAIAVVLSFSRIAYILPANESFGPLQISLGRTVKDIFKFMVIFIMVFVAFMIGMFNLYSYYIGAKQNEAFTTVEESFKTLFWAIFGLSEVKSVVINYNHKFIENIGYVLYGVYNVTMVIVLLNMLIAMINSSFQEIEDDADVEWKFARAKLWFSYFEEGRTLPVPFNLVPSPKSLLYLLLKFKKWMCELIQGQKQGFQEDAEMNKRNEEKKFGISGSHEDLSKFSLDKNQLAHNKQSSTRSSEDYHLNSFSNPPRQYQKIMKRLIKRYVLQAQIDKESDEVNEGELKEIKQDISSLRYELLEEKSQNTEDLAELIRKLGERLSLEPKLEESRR
# TRPC6 inhibitor – mouse TRPC6 channel inhibitors, primary screen, cell-based, HEK293, membrane potential dye; Short transient receptor potential channel 6 (Mus musculus), Q61143; 310,000 tested, 1.1% active; B-score at 10 µM; ACh-evoked depolarization; hits give low values; AID 2553, 2010;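 active = B-score under library mean minus 3 SD, initial fluorescence not abnormally high, positive integrated signal ratio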;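 also: B-score derived from integrated fluorescence ratio over the kinetic read; more negative B-score means stronger inhibition of depolarization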
# TRPC4 act – activators of mouse TRPC4 channel, primary screen, Fluo4 calcium, HEK293 TRPC4beta/mu-opioid cells. Fluo4 calcium fluorescence; hits give high values. B-score at 10 µM. 310,000 tested, 0.49% active. AID 2237, 2010;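 active = B-score above 5 SD of library B-scores, and initial fluorescence ratio not above library mean plus 5 SD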;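 also: positive B-score marks a calcium rise read as TRPC4 activation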
#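 Technique: kinetic Fluo4 calcium fluorescence; Test system: TRPC4beta and mu-opioid receptor HEK293 stable cells; Measure: B-scored integrated calcium fluorescence ratio; Benchmarks: low control buffer alone, high control maximal DAMGO; Schedule: 45 min room-temperature Fluo4 loading, 110 s read.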
# Kir21 block – inhibitors of mouse Kir2.1 inward-rectifier potassium channel; 310,000 tested, 0.85% active; B-score at 10 µM; AID 1672, 2009; HEK293-Kir2.1, FluxOR thallium flux fluorescence; hits give low values;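 active = fluorescence ratio B-score at or below minus 3 SD of library scores, with starting-brightness B-score within 2 SD, cut at about -4.2 in these data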;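 also: channel flux triggered by added potassium and thallium sulfate stimulus; B-score of peak minus minimum fluorescence over baseline after thallium stimulus; more negative B-score means stronger Kir2.1 block with less thallium influx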
# TRPC4 PAM – positive allosteric modulators of TRPC4, primary screen, cell-based, mouse TRPC4beta, HEK293 mu-opioid, Fluo-4 calcium | DAMGO EC20, Fluo-4 Ca2+ flux; hits give high values | Short transient receptor potential channel 4 (Mus musculus), Q9QUQ5 | B-score at 10 µM | 310,000 tested, 0.42% active;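 active = B-score of calcium response area above 5 SD of library B-scores, with initial fluorescence ratio within 5 SD of library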
# Numbers stand for hits; . = inactive. Compounds with a hit are over-represented: about 2.9% of the library has one in this group of screens.
SMILES,TRPC4 block,TRPC6 act,TRPC6 inhibitor,TRPC4 act,Kir21 block,TRPC4 PAM
CN1CCN(S(=O)(=O)c2csc(C(N)=O)c2)CC1,.,.,.,.,.,.
Cc1nn(CC(=O)NCc2ccccc2)c(=O)c2ccccc12,.,.,.,.,.,.
Cc1cc(C(=O)NCc2cccc(Cl)c2)c2ccccc2n1,.,.,.,.,.,.
COc1ccc(C(=O)CC(=O)Nc2ccc([N+](=O)[O-])cc2)cc1,.,.,.,.,.,.
CCC1CCCCN1CCNS(=O)(=O)c1ccc2c(c1)oc(=O)n2C (centres undefined),.,.,.,.,.,.
CCN(Cc1ccccc1)S(=O)(=O)c1ccc(C(=O)N(CCCN(C)C)c2nc3c(F)cccc3s2)cc1,.,.,.,112,.,.
CS(=O)(=O)c1nc(-c2cccs2)cc(C(F)(F)F)n1,.,.,.,.,-6,.
Cc1ccc2nc(N(CCCN(C)C)C(=O)CCc3ccccc3)sc2c1,.,.,.,.,-5.6,.
COc1ccccc1N1CCN(CC(C)N(C(=O)C2CCCCC2)c2ccccn2)CC1 (centres undefined),-6,.,.,.,.,.
CN(C)CCCN(C(=O)c1ccc2c(c1)CCCC2)c1nc2ccc(Cl)cc2s1,.,.,.,.,-4.3,.
Cc1nn(C)cc1C(C(=O)NC1CCCCC1)N(C(=O)Cc1cccs1)c1ccc(C(C)C)cc1 (centres undefined),.,.,.,44,.,.
COCCNC(=O)/C(C#N)=C/C=C/c1ccccc1,.,.,.,.,.,.
CN(C)CCCN(C(=O)CCc1ccccc1)c1nc2ccc(Cl)cc2s1,.,.,.,.,.,.
C/C(N)=C(/C#N)C(=O)COC(=O)CC12CC3CC(CC(C3)C1)C2,-7,.,.,.,.,.
COc1cccc(N=Nc2c(N)[nH][nH]c2=O)c1,.,.,.,.,.,14
Cc1ccc(/C=c2/sc3n(c2=O)CCCN=3)o1,.,.,.,.,.,.
Cc1ccc(OCCCCCN2CCOCC2)cc1,.,.,.,.,.,.
COC(=O)Nc1cc([N+](=O)[O-])ccc1OC,.,.,.,.,.,.
C[n+]1ccn(CC(=O)c2cc(C(C)(C)C)c(O)c(C(C)(C)C)c2)c1,.,.,.,.,.,.
CS(=O)(=O)N1CCC(C(=O)Nc2ccc(Cl)c(C(F)(F)F)c2)CC1,.,.,.,.,.,.
COc1cccc(-c2nc(CS(=O)(=O)CC(=O)NCCCN3CC(C)CC(C)C3)c(C)o2)c1 (centres undefined),.,.,.,65,.,.
c1ccc(-n2cc(CNCCc3cscn3)c(-c3ccc4c(c3)OCO4)n2)cc1,.,.,.,46,.,.
Cc1cc(/C=N/NC(=O)c2cccc([N+](=O)[O-])c2)c(C)n1-c1ccc(Cl)cc1Cl,-6,.,.,.,.,.
O=C(CCc1ccc(S(=O)(=O)N2CCOCC2)cc1)N1CCCC1,.,.,.,.,.,.
c1ccc(-c2c(-c3ccccc3)n(Cc3ccco3)c3ncnc(NCCCn4ccnc4)c23)cc1,.,.,.,.,.,.
SMILES,TRPC4 block,TRPC6 act,TRPC6 inhibitor,TRPC4 act,Kir21 block,TRPC4 PAM
COc1ccc(C(=O)NC(=S)NNC(=O)c2cccnc2)cc1,.,.,.,.,.,.
CCOC(=O)C1(Cc2cccc(OC)c2)CCN(Cc2cnc(N)nc2)CC1,.,.,.,.,.,.
CC(=C1C(=O)c2ccccc2C1=O)N1CCN(C/C=C/c2ccccc2)CC1,.,.,.,49,.,.
CC(C)(c1ccccc1)c1ccc(OCC(O)CN2CCCC2)cc1 (centres undefined),.,.,.,.,-5.3,.
Cc1ccc(C(=O)N2CCN(c3ncnc4c(C)csc34)CC2)cc1,.,.,.,.,.,.
COc1ccc(-c2cc(C(=O)N3CC(C)CC(C)C3)c3ccccc3n2)cc1 (centres undefined),.,.,.,.,.,18
CN(Cc1ccco1)C(=O)Cn1cc(S(=O)(=O)N2CCCC2)c(S(=O)(=O)N2CCCC2)c1,.,.,.,.,.,.
C[C@@H](NC(=O)C1(c2ccccc2)CCN(C(=O)OC(C)(C)C)CC1)C(=O)N[C@@H](Cc1ccccc1)C(=O)O,.,.,.,.,.,.
COc1ccc(S(=O)(=O)NN(C)c2ncc(C(F)(F)F)cc2Cl)cc1,.,.,.,.,-7.98,.
C[C@H](NC(CCc1ccccc1)C(=O)O)C(=O)N1CCC[C@H]1C(=O)O (some centres undefined),.,.,.,55,.,.
OCCC1CN(Cc2cccn2-c2cccnc2)CCN1CCc1ccccc1 (centres undefined),-5,.,.,.,.,.
CC1CC(C)CN(S(=O)(=O)c2cccc3cccnc23)C1 (centres undefined),.,.,.,.,-5.2,.
O=S(=O)(c1cccc2cccnc12)N1CCOCC1,.,.,.,.,.,.
Cc1nc2ccccc2nc1N1CCC(C)CC1,.,.,.,.,.,.
COc1ccccc1C1/C(=C(\O)c2ccc3c(c2)OCCO3)C(=O)C(=O)N1Cc1cccnc1 (centres undefined),-6,.,.,.,.,.
COc1ccc2nc(SCCN(C)C)[nH]c2c1,.,.,.,113,.,.
CCN1CCN(c2c(Cl)cccc2NC(=O)c2ccco2)CC1,.,.,.,65,.,.
CCOc1ccc(CN2CCNC(=O)C2CC(=O)NCCc2ccccn2)cc1 (centres undefined),.,.,.,112,.,.
Cc1cc(C)c(S(=O)(=O)NCc2cccs2)cc1C,.,.,.,.,.,13
CC(C)(C)c1ccc(NC(=O)CSc2nnc(-c3n[nH]c4ccccc34)o2)cc1,.,.,.,.,.,.
CCN1CCN(c2cc(C)c3cc(NC(=O)c4cccc(OC)c4)ccc3n2)CC1,.,.,.,.,.,.
CCCOc1ccc(OCCOCCN2CCc3ccccc3C2)cc1,.,.,.,.,-10,.
O=C(CC1CCCCC1)c1c(O)c2ccccc2oc1=O,.,.,.,99,.,.
COc1ccc([N+](=O)[O-])cc1NC(=O)CN(C)S(=O)(=O)c1ccccc1,.,.,.,.,.,.
COc1ccc(CNCCc2ccc(Cl)cc2)cc1OCc1ccccc1,.,.,.,47,-6.39,.
Clc1cccc(-c2nnc(SC/C=C/c3ccccc3)n2Cc2ccco2)c1,.,.,.,.,.,.
CCCCN(CC)CCCNC(=O)c1ccc2c(c1)N(CC)C(=O)c1ccccc1S2(=O)=O,.,.,.,.,.,14

# Bioassay records (PubChem BioAssay)
